From ChEMBL document CHEMBL1140690, “5-((4-Aminopiperidin-1-yl)methyl)pyrrolotriazine dual inhibitors of EGFR and HER2 protein tyrosine kinases” (Bioorg Med Chem Lett, 2007)
Calls of active or inactive are those of the source. The calls are words filed in the database; no cut-off is given here.

What was measured:
[1] = target: Receptor tyrosine-protein kinase erbB-2 (Homo sapiens, UniProt P04626); assay: Inhibition of human recombinant HER2 expressed in insect Sf9 cells
[2] = target: Epidermal growth factor receptor (Homo sapiens, UniProt P00533); assay: Inhibition of human recombinant EGFR expressed in insect Sf9 cells
NCI-N87 [3] = assay: Antiproliferative activity against human N87 cells
HT-29 = assay: Antiproliferative activity against human HT29 cells; type: functional, cell-based
Summary of the method: (§1)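 HT29 (colon carcinoma) and A2780 (ovarian carcinoma) lines, stated not to rely on EGFR or HER2 signalling, serve as counter-screen lines; proliferation IC50 reported.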

A2780 = assay: Antiproliferative activity against human A2780 cells; type: functional, cell-based; summary of the method: as §1
[4] = AUC (0 to 4 hrs) in BALB/c mouse at 50 mg/kg, po after 4 hrs; type: ADME, organism-based; set-up: time < 4 hr, dose 50 mg/kg, route oral; conditions: plasma
[5] = Drug level in BALB/c mouse plasma at 50 mg/kg, po after 4 hrs; type: ADME, organism-based; set-up: dose 50 mg/kg, route oral
Summary of the method: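 Single oral 50 mg/kg dose in Tween 80/PEG400/water (10/40/50, v/v/v) to three male Balb/C mice; plasma concentration at 4 h averaged, AUC0–4h also derived.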

Liver = assay: Metabolic stability in mouse liver microsomes at 3 uM after 10 mins in presence of NADPH; type: ADME, Microsome
Summary of the method: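 Mouse liver microsomes with NADPH; compound at 3 µM, incubated 10 min; metabolic rate expressed as nmol/min/mg protein.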

NCI-N87 [6] = assay: Antitumor activity against human N87 cells xenografted in athymic mouse at 240 mg/kg, sc QD after 21 days; type: functional; conditions: 504 h
HT29 = assay: Antiproliferative activity against human HT29 cells
[7] = Antitumor activity against human GEO cells xenografted in athymic mouse at 240 mg/kg, […] after 10 days; type: functional; conditions: sc, 240 h
Summary of the method: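 Established subcutaneous GEO human colon carcinoma xenografts in athymic mice. Compound given orally once daily for 10 days (QD × 10) in Tween 80–PEG400–water (10/40/50).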

[8] = target: Hepatocyte growth factor receptor (Homo sapiens, UniProt P08581); assay: Inhibition of Met
Summary of the method: (§2)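 Selectivity-panel kinase assays against each named kinase. IC50 reported as the mean of at least three determinations.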

[9] = target: Tyrosine-protein kinase Lck (Homo sapiens, UniProt P06239); assay: Inhibition of LCK
[10] = target: Vascular endothelial growth factor receptor 2 (Homo sapiens, UniProt P35968); assay: Inhibition of VEGFR2; summary of the method: as §2
CDK2/Cyclin E1 = CDK2/Cyclin E1 (Homo sapiens, UniProt P24941); assay: Inhibition of CDK2; summary of the method: as §2
MAP kinase p38 = MAP kinase p38 (Homo sapiens, UniProt O15264+Q15759+Q16539+P53778); assay: Inhibition of p38; type: protein assay; summary of the method: as §2
[11] = Inhibition of PKA; set-up: species or system Homo sapiens
Summary of the method: (§3)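 Kinase panel IC50s, each reported as the mean of at least three determinations.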

Protein kinase C (PKC) = assay: Inhibition of PKC; set-up: species or system Homo sapiens; summary of the method: as §3
NCI-N87 [12] = assay: Antitumor activity against human N87 cells xenografted in athymic mouse at 180 mg/kg, po QD after 21 days; conditions: 504 h; for minimal effective dose at 180 mg/kg: read-out: MED
[13] = Antitumor activity against human GEO cells xenografted in athymic mouse at 120 mg/kg, sc QD after 10 days
[14] = Antitumor activity against human GEO cells xenografted in athymic mouse at 135 mg/kg, sc BID after 14 days; type: functional; conditions: 336 h, route subcutaneous
GEO = assay: Antitumor activity against human GEO cells xenografted in athymic mouse at 180 mg/kg, sc QD after 10 days; type: functional, organism-based; set-up: dose 180 mg/kg

Epidermal growth factor receptor, sequence (P00533 whole entry): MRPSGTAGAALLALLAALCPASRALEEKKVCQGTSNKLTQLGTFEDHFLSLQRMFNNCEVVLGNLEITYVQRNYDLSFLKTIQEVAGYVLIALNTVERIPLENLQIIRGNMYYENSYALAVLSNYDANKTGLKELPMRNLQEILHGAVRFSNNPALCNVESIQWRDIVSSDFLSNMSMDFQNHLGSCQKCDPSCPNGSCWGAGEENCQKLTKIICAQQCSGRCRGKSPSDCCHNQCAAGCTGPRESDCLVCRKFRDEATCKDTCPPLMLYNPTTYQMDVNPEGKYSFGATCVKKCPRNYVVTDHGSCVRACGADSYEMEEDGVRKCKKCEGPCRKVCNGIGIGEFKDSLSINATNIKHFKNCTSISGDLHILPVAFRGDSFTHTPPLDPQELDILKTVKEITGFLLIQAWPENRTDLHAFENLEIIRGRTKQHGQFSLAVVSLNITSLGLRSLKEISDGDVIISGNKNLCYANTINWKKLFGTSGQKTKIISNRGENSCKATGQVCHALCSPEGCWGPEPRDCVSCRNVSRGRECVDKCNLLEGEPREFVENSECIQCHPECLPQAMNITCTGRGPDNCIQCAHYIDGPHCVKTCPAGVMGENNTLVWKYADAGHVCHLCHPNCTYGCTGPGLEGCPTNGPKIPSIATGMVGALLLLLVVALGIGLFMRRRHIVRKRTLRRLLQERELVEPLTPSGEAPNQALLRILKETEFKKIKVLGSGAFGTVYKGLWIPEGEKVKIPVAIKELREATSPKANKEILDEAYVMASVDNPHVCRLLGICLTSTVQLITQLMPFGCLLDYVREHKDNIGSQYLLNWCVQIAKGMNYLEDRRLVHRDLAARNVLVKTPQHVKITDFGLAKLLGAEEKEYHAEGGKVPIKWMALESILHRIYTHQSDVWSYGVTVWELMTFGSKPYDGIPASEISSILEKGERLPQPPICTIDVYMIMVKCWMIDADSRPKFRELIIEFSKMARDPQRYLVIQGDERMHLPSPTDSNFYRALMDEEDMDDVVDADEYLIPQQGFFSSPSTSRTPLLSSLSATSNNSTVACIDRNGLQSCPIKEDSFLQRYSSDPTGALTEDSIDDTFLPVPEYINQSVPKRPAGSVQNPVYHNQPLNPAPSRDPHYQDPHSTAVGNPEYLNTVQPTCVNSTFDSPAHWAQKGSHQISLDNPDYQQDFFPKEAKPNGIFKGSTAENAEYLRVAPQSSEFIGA
Receptor tyrosine-protein kinase erbB-2, sequence (P04626 whole entry): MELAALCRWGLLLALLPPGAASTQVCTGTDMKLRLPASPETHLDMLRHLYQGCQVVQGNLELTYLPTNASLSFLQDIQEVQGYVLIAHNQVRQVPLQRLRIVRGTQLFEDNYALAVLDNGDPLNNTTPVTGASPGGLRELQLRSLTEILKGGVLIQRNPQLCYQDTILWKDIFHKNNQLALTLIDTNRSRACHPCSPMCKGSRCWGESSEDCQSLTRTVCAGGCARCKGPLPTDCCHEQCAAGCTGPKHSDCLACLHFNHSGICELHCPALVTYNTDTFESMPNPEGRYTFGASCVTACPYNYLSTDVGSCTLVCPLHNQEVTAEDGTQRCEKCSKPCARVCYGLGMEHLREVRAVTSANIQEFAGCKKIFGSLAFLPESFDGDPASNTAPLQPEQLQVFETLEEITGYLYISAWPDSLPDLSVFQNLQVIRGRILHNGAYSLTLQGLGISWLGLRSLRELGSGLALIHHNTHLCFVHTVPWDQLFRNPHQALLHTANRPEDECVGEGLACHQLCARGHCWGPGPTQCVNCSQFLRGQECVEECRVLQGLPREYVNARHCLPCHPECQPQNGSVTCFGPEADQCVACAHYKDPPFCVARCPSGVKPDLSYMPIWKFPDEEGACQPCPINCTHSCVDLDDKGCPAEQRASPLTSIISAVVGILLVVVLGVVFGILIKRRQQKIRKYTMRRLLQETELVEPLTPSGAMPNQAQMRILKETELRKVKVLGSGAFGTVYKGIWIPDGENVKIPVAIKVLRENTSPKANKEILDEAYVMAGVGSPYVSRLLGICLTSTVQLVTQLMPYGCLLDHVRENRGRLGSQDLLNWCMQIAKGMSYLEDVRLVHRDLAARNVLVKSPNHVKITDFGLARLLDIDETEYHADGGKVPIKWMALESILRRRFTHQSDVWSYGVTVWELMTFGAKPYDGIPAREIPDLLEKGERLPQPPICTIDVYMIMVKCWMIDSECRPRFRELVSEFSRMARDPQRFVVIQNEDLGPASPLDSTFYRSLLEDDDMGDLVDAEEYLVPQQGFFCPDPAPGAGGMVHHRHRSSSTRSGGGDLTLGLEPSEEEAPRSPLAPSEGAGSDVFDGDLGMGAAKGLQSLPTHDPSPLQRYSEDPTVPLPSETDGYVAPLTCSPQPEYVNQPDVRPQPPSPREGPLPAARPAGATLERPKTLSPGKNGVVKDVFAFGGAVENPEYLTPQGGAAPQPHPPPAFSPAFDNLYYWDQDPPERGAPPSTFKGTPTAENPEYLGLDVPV
Hepatocyte growth factor receptor, sequence (P08581 whole entry): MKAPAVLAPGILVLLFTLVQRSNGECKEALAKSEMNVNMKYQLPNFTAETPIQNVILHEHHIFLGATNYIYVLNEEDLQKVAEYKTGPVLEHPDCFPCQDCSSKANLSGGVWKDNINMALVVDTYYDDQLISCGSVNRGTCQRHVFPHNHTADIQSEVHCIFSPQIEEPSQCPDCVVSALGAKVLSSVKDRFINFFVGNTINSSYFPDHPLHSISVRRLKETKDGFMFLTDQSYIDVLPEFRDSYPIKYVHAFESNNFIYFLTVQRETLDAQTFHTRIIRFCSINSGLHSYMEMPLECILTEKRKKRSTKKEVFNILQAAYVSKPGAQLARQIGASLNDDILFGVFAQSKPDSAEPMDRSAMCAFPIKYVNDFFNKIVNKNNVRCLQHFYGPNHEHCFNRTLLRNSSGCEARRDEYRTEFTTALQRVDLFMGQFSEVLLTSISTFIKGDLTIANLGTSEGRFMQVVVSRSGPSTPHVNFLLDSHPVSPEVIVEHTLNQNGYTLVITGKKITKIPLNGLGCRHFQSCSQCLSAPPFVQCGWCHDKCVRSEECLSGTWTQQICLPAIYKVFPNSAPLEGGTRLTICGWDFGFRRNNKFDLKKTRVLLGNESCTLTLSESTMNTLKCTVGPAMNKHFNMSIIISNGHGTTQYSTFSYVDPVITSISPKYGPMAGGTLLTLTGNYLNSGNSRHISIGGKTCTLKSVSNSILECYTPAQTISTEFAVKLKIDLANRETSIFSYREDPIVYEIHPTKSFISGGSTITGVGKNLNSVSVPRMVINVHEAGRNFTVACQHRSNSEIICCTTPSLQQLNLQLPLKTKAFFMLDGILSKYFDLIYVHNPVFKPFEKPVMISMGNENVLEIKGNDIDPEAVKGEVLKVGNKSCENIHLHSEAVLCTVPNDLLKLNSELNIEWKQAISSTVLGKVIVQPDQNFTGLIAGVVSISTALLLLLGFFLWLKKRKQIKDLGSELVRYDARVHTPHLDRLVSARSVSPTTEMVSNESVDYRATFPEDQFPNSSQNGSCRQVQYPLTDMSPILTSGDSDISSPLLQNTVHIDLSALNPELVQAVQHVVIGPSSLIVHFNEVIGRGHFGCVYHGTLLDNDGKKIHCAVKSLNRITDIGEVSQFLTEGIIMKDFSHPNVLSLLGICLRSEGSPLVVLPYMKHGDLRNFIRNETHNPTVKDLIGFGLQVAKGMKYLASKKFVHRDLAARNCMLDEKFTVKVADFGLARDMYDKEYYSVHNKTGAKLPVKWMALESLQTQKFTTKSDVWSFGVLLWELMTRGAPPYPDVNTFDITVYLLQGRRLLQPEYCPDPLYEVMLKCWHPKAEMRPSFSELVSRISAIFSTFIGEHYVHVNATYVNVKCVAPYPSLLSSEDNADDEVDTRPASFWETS
Tyrosine-protein kinase Lck, sequence (P06239 whole entry): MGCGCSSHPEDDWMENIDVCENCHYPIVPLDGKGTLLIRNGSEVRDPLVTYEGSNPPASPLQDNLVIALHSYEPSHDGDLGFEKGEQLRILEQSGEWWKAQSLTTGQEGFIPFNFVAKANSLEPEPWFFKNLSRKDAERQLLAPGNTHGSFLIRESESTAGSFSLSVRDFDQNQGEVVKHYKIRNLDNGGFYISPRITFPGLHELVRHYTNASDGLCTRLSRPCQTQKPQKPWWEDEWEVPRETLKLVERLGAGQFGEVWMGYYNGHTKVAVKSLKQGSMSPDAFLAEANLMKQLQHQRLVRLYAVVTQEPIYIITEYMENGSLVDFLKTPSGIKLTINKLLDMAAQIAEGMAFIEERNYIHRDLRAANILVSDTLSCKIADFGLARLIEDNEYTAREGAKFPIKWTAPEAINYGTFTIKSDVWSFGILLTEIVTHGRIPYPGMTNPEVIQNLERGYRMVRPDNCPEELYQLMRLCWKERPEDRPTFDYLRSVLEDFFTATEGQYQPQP

IC50 [1] [µM]	IC50 [2] [µM]	IC50 (HT-29) [µM]	IC50 (A2780) [µM]	AUC(0-t) at 4 h [4] [µM·h]	concentration at 4 h [5] [µM]	SMILES	IC50 (NCI-N87 [3]) [µM]	further results
0.036	0.15	2.7	2.7	30	7.5	NC1CCN(Cc2ccn3ncnc(Nc4ccc(OCc5cccnc5)c(Cl)c4)c23)CC1	0.23	
0.17	0.19					COc1cn2ncnc(Nc3ccc4c(cnn4Cc4cccc(F)c4)c3)c2c1CN1CCCNCC1	3.7	
0.034	0.19	> 5	> 5	22	4.5	NC1CCN(Cc2ccn3ncnc(Nc4ccc5c(cnn5Cc5cccnc5)c4)c23)CC1	0.086	metabolic rate (Liver): 0.01 nmol/min/mg
0.19	0.2					CS(=O)(=O)CCNC1CCN(Cc2ccn3ncnc(Nc4ccc5c(cnn5Cc5cccc(F)c5)c4)c23)CC1	0.7	
0.12	0.11	9.5	9.5			O=C(CO)NC1CCN(Cc2ccn3ncnc(Nc4ccc5c(cnn5Cc5cccc(F)c5)c4)c23)CC1	0.31	
0.022	0.036	2	2	13	3.7	NC1CCN(Cc2ccn3ncnc(Nc4ccc(OCc5ccccn5)c(Cl)c4)c23)CC1	0.058	metabolic rate (Liver): 0.04 nmol/min/mg; inhibition in vivo at 240 mg/kg (NCI-N87 [6]; dose 240 mg/kg): 110%; minimal effective dose (NCI-N87 [6]; read-out: MED): 120 mg/kg
0.18	0.38	> 10				CC(=O)NC1CCN(Cc2ccn3ncnc(Nc4ccc5c(cnn5Cc5cccc(F)c5)c4)c23)CC1	0.29	IC50 (HT29): > 10 µM
0.041	0.048					Fc1cccc(COc2ccc(Nc3ncnn4ccc(CN5CCCNCC5)c34)cc2Cl)c1	0.6	
0.031		5.4	5.4			OCCNC1CCN(Cc2ccn3ncnc(Nc4ccc5c(cnn5Cc5cccc(F)c5)c4)c23)CC1	0.073	
0.076	0.11	5	5			Fc1cccc(Cn2ncc3cc(Nc4ncnn5ccc(CNC6CCNCC6)c45)ccc32)c1	1.15	
0.035	0.047	> 10	> 10	3.6	1.6	NC1CCN(Cc2ccn3ncnc(Nc4ccc5c(cnn5Cc5ccccn5)c4)c23)CC1	0.12	metabolic rate (Liver): 0.01 nmol/min/mg
0.07	0.06	3.9	3.9			N[C@@H]1CCN(Cc2ccn3ncnc(Nc4ccc5c(cnn5Cc5cccc(F)c5)c4)c23)C1	0.83	
		3.6	3.6			Fc1cccc(Cn2ncc3cc(Nc4ncnn5ccc(CN6CCCNCC6)c45)ccc32)c1	0.11	inhibition in vivo at 135 mg/kg ([14]; dose 135 mg/kg): 78%; minimal effective dose ([14]; read-out: MED): 90 mg/kg; inhibition in vivo at 180 mg/kg (NCI-N87 [12]): 121%; minimal effective dose at 180 mg/kg (NCI-N87 [12]): 90 mg/kg
0.043	0.05	6.1				CC1(N)CCN(Cc2ccn3ncnc(Nc4ccc5c(cnn5Cc5cccc(F)c5)c4)c23)CC1	0.07	IC50 (HT29): 6.1 µM
0.018	0.07	> 5	> 5	15	3.9	NC1CCN(Cc2ccn3ncnc(Nc4ccc(OCc5cccc[n+]5[O-])c(Cl)c4)c23)CC1	0.11	metabolic rate (Liver): 0 nmol/min/mg; Activity (GEO): inactive
0.032	0.038					NC1CCN(Cc2ccn3ncnc(Nc4ccc(OCc5cccc(F)c5)c(Cl)c4)c23)CC1	0.083	
0.11	0.1	7.6	7.6			CN(C)C1CCN(Cc2ccn3ncnc(Nc4ccc5c(cnn5Cc5cccc(F)c5)c4)c23)CC1	0.45	
0.054	0.063	7.3	7.3			CNC1CCN(Cc2ccn3ncnc(Nc4ccc5c(cnn5Cc5cccc(F)c5)c4)c23)CC1	0.078	
0.19	0.53	> 5	> 5			NC1CCN(Cc2ccn3ncnc(Nc4ccc5c(cnn5Cc5ccncc5)c4)c23)CC1	0.47	
0.038	0.035	2.9	2.9			NCC1CCN(Cc2ccn3ncnc(Nc4ccc5c(cnn5Cc5cccc(F)c5)c4)c23)CC1	0.14	
0.043	0.04					COc1cn2ncnc(Nc3ccc4c(cnn4Cc4cccc(F)c4)c3)c2c1CN1CCC(N)CC1	0.43	
0.026	0.032	3.5	3.5	21	6.3	NC1CCN(Cc2ccn3ncnc(Nc4ccc(OCc5cnccn5)c(Cl)c4)c23)CC1	0.072	metabolic rate (Liver): 0.12 nmol/min/mg; Activity (GEO): inactive; inhibition in vivo at 180 mg/kg (NCI-N87 [12]): 63%; minimal effective dose at 180 mg/kg (NCI-N87 [12]): 180 mg/kg
0.052	0.05	6.5	6.5			N[C@H]1CCN(Cc2ccn3ncnc(Nc4ccc5c(cnn5Cc5cccc(F)c5)c4)c23)C1	0.81	
0.013	0.019	> 5	> 5	9.9	1.3	Cc1cncc(Cn2ncc3cc(Nc4ncnn5ccc(CN6CCC(N)CC6)c45)ccc32)c1	0.036	metabolic rate (Liver): 0.06 nmol/min/mg; Activity (GEO): inactive; inhibition in vivo at 180 mg/kg (NCI-N87 [12]): 89%; minimal effective dose at 180 mg/kg (NCI-N87 [12]): 120 mg/kg
0.06		3.5	3.5	7.8	1.8	Cc1cncc(COc2ccc(Nc3ncnn4ccc(CN5CCC(N)CC5)c34)cc2Cl)c1	0.18	metabolic rate (Liver): 0 nmol/min/mg
		8.7				Fc1cccc(Cn2ncc3cc(Nc4ncnn5ccc(COC[C@@H]6CNCCO6)c45)ccc32)c1		IC50 [11]: > 50 µM

SMILES	IC50 [1] [µM]	IC50 [2] [µM]	IC50 (HT-29) [µM]	IC50 (A2780) [µM]	AUC(0-t) at 4 h [4] [µM·h]	concentration at 4 h [5] [µM]	IC50 (NCI-N87 [3]) [µM]	further results
NC1CCN(Cc2ccn3ncnc(Nc4ccc5c(cnn5Cc5cccc(F)c5)c4)c23)CC1	0.023	0.035	4.3		14	2.7	0.035	metabolic rate (Liver): 0.05 nmol/min/mg; inhibition in vivo at 240 mg/kg [7]: 85%; IC50 [8]: 3.9 µM; IC50 [9]: 0.71 µM; IC50 [10]: 0.48 µM; IC50 (CDK2/Cyclin E1): 1.9 µM; IC50 (MAP kinase p38): > 50 µM; IC50 [11]: > 50 µM; IC50 (Protein kinase C (PKC)): 2.2 µM; IC50 (HT29): 4.3 µM; inhibition in vivo at 180 mg/kg (NCI-N87 [12]): 133%; minimal effective dose at 180 mg/kg (NCI-N87 [12]): 60 mg/kg; MED [13]: 120 mg/kg
